Consider six compounds from publication PMC3190670 (ChemMedChem, 2011).

Where only a bound is given, the exact number is not on record here.

This test has as its system Bovine brain tubulin. The test is described as follows: turbidimetric tubulin assembly. The conditions noted are these: read-out: IC50 ± SD [μM]^[a]; 10 μM tubulin, glutamate buffer, GTP, 30°C, 20 min. Format: biochemical, Bos taurus. The method in brief:
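Purified bovine brain tubulin was preincubated with varying test-compound concentrations in glutamate buffer at 30°C, then cooled to 0°C. GTP was added, and mixtures went into 0°C cuvettes and were warmed to 30°C. Assembly was followed turbidimetrically in a recording spectrophotometer. IC50 was the concentration that cut the extent of assembly by 50% after 20 min.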
As to `COc1ccc(/C=C\c2cc(OC)c(OC)c(OC)c2)cc1O` [1a, CA-4, reference compound], the IC50 worked out at […]. As to `COc1cc2oc(C(=O)c3cc(OC)c(OC)c(OC)c3)cc2cc1N` [3g, (5-Amino-6-methoxybenzo[b]furan-2-yl)(3,4,5-trimethoxyphenyl)methanone], the IC50 came out at 1.4 ± 0.01 µM. For the compound `COc1cc2oc(C(=O)c3cc(OC)c(OC)c(OC)c3)c(C)c2cc1N` [3h, (5-Amino-3-methyl-6-methoxybenzo[b]furan-2-yl)(3,4,5-trimethoxyphenyl)methanone], the IC50 is 0.56 ± 0.08 µM. In the case of `COc1cc(C(=O)c2cc3cc(N)cc(OC)c3o2)cc(OC)c1OC` [3i, (5-Amino-7-methoxybenzo[b]furan-2-yl)(3,4,5-trimethoxyphenyl)methanone], the IC50 came to 3.1 ± 0.2 µM.

As for `COc1cc(C(=O)c2oc3c(OC)cc(N)cc3c2C)cc(OC)c1OC` [3j, (5-Amino-3-methyl-7-methoxybenzo[b]furan-2-yl)(3,4,5-trimethoxyphenyl)methanone], the 50% inhibitory concentration (IC50) was 1.6 ± 0.1 µM. Regarding `C=C(Br)C(=O)Nc1cccc2oc(C(=O)c3cc(OC)c(OC)c(OC)c3)cc12` [4a, 2-Bromo-N-[2-(3,4,5-trimethoxybenzoyl)-1-benzo[b]furan-4-yl]acrylamide], the IC50 is > 40 µM.

Broadly, the IC50 is the concentration needed to halve the response being measured.
